ChEMBL document CHEMBL5230169, “QSAR, structure-based pharmacophore modelling and biological evaluation of novel platelet ADP receptor (P2Y12) antagonist” (RSC Med Chem, 2023)

Key:
Type in all cases: cell-based
[1] = target: P2Y purinoceptor 12 (Homo sapiens) (UniProt Q9H244); assay: Antagonist activity at P2Y12 receptor in human blood platelets assessed as inhibition of ADP-induced platelet aggregation at 10 uM compound preincubated with blood for 5 mins prior to ADP addition by electrode aggregometry assay; details: filed as antagonist
P2Y purinoceptor 12 (Homo sapiens), sequence (Q9H244 whole entry): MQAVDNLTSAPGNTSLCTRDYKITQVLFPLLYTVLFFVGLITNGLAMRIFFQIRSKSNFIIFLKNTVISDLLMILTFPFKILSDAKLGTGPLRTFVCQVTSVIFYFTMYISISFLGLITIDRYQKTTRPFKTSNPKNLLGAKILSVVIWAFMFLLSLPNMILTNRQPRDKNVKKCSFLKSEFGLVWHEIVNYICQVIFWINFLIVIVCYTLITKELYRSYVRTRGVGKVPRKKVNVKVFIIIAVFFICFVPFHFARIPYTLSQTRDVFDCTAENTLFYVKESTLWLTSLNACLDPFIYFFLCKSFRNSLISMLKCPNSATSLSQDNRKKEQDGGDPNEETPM
Method in brief: (§1)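 Fresh hirudin-anticoagulated human whole blood from volunteers free of medication for seven days, tested within two hours of venepuncture. 300 μL blood mixed with 300 μL pre-warmed isotonic saline containing compound (0, 0.1, 1, 10 or 100 μM final) or vehicle (1% DMSO final). Incubated 5 min at 37 °C, then 20 μL 0.2 mM ADP added.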

[2] = target: P2Y purinoceptor 12 (Homo sapiens) (UniProt Q9H244); assay: Antagonist activity at P2Y12 receptor in human blood platelets assessed as inhibition of ADP-induced platelet aggregation at 1 uM compound preincubated with blood for 5 mins prior to ADP addition by electrode aggregometry assay; method in brief: as §1
[3] = target: P2Y purinoceptor 12 (Homo sapiens) (UniProt Q9H244); assay: Antagonist activity at P2Y12 receptor in human blood platelets assessed as inhibition of ADP-induced platelet aggregation at 0.1 uM compound preincubated with blood for 5 mins prior to ADP addition by electrode aggregometry assay; method in brief: as §1

SMILES: O=C(CCC(=O)Nc1ccc2[nH]c3ccccc3c(=O)c2c1)Nc1ccc2[nH]c3ccccc3c(=O)c2c1
- inhibition [1]: 57.8%
- inhibition [2]: 33.6%
- inhibition [3]: 22.3%

SMILES: CCOC(=O)c1cc(NC(=O)c2cc(NC(=O)c3cc(NC(=O)c4c(-c5ccccc5)noc4C)cn3C)cn2C)cn1C
- inhibition [1]: 61.8%
- inhibition [2]: 38.2%
- inhibition [3]: 37%

SMILES: O=C(CCCCCCCC(=O)Nc1ccc2[nH]c3ccccc3c(=O)c2c1)Nc1ccc2[nH]c3ccccc3c(=O)c2c1
- inhibition [1]: 41.1%
- inhibition [2]: 22.8%
- inhibition [3]: 4.75%
